# bCat nuc transl: modulators of beta-catenin nuclear translocation; HeLa beta-catenin nuclear translocation, immunofluorescence imaging; nuclear translocation activity, % at 5 µM; AID 1665; hit rate 0.3% among 190,000;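 active means nuclear translocation activity above 50% at 5 µM, with a well cell count of 50 or more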;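 further: per-cell ratio of nuclear to cytoplasmic median beta-catenin stain intensity; plate controls were DMSO negative control for no effect and GSK-3 inhibitor IX positive control for full effect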
#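 System: HeLa cells, endogenous beta-catenin; compound dosing: 5 µM primary single dose, 0.1% DMSO, 0.02–20 µM confirmation series; incubation: 24 h compound exposure at 37°C, 5% CO2; signal: beta-catenin immunofluorescence imaging with DAPI; evaluation: % activation, nuclear-to-cytoplasmic median beta-catenin signal ratio per cell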
# MT stabilize HCS: microtubule stabilizers in HeLa cells; hit rate 0.83% among 200,000; AID 2205; % tubulin-high responders, % at 10 µM; HeLa tubulin immunostaining HCS, 24 h; share of cells brighter than vehicle mean+2SD;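 active means plate Z-score above 3 for both tubulin-high and condensed-nucleus cell shares, with cell loss under 80%, at 10 µM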;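 further: anti alpha tubulin signal scored within the nucleus-defined area of each cell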
# Lmaj promast: reduces viability of Leishmania major promastigotes; resazurin fluorescence viability; inhibition, % at 10 µM; hit rate 9% among 200,000; AID 1063; in the data active means inhibition above about 50%;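 further: promastigotes grown with compound for 44 hours at 28 °C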
# Dynein cargo inh: dynein cargo transport inhibition; 3617.4 mouse cells, GR-EGFP nuclear translocation imaging; test concentration mostly 20 µM; stimulated with dexamethasone, 1 µM; active compounds read low; z-score, hits read low; hit rate 0.47% among 220,000; AID 1381;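 active means plate z-score of nuclear minus cytoplasmic receptor signal below a set negative limit, without overly bright fluorescence or cell loss, cut at about -3.5 in these data, passing the limit was not always enough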;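 further: z-score of nuclear minus cytoplasmic ring GR-EGFP intensity difference per well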
#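 Medium: Induction medium lacking tetracycline, stripped serum | Probe or stimulus: 1.0 µM final dexamethasone stimulus | Schedule: 48 h induction, then 1 h compound, then 30 min agonist, 37 °C | Signal: Automated 10x imaging of fixed Hoechst-stained cells | Evaluation: Per-cell GR-EGFP intensity, nucleus versus surrounding cytoplasmic ring, well-averaged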
# HSV augment: increases HSV replication in cells; HSV replication augmentation in cells, fold increase; maximum fold increase; hit rate 0.005% among 220,000; AID 1956; in the data active means maximum fold increase above about 1.5; tested in PC3 cells
# L major 1uM: inhibitors of Leishmania major promastigote growth, repeat at 1 uM; hit rate 13% among 1,100; shares compounds with Lmaj promast; L. major promastigote growth, resazurin fluorescence, 48 h; inhibition, % at 1 µM;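 active means inhibition above about 50% in both repeat tests, limit read from the data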
# * = called active by the depositor; i = inactive; ? = inconclusive; . = not tested or not shown. This is a sample that favours compounds with a hit; in the whole collection about 8.9% have one here.
SMILES,bCat nuc transl,MT stabilize HCS,Lmaj promast,Dynein cargo inh,HSV augment,L major 1uM
O=C(CC1CCCCC1)N1CCC(c2nc(-c3ccc(S(=O)(=O)N4CCCC4)cc3)no2)CC1,2.4,21.7,65.8*,-0.331,i,2.0
c1ccc2c(-c3c[nH]c4ccccc34)c3ccccc3nc2c1,9.5,28.5,54.8*,-0.633,.,47.3
S=C(Nc1ccc(Oc2ccc(NC(=S)NC3CCCCC3)cc2)cc1)NC1CCCCC1,.,1.6,57.5*,-0.649,i,2.5
CC(=O)NNc1nc(-c2ccc(NC(C)=O)cc2)cs1,-0.5,2.8,-5.7,0.892,i,.
Cc1noc(C)c1COc1ccc(CC(=O)NC2CCCCCC2)cc1,-0.6,4.9,9.7,0.356,i,.
Cc1nn(-c2ccc(F)cc2)c(C)c1CN1CCN(Cc2ccccc2)C(CCO)C1 (stereo unspecified),2.0,3.9,13.4,2.33,i,.
COc1ccc(CN(C(=O)c2cnccn2)C(C(=O)Nc2ccc(F)cc2)c2ccccc2)cc1 (stereo unspecified),1.2,2.8,62.3*,-0.785,i,-1.2
COC(=O)CCC(=O)NNC(=O)c1cccc(Br)c1,.,1.6,40.8,-1.08,i,.
CC(C)(C)[C@]1(O)CCN2C[C@H]3c4ccccc4CCc4cccc(c43)[C@@H]2C1,-3.3,1.7,57.2*,0.634,i,14.9
COc1ccc(/C(C)=N/OCC(=O)N2CC3(C)CC2CC(C)(C)C3)cc1 (stereo unspecified),-0.4,4.3,62.9*,2.21,i,-6.4
CN(C)C(=O)c1cnc(Sc2ncc(C(F)(F)F)cc2Cl)n1C,.,1.2,-0.3,-1.25,i,.
c1ccc(Cn2nc(-c3ccccc3)nc2-c2ccccc2)cc1,.,2.3,93.5*,-0.489,i,-8.9
CC1(C)CC(=O)c2cc(C(=O)NNc3ccccc3)c(=O)n(-c3ccccc3)c2C1,3.3,2.6,52.3*,0.574,i,10.7
O=c1[nH][nH]cc1C=Nc1ccccc1O,0.7,5.0,97.9*,-0.186,i,-4.4
Cc1noc(C)c1C(c1ccccc1)S(=O)(=O)c1ccccc1 (stereo unspecified),-3.0,2.7,84.8*,2.02,i,-15.9
O=S(=O)(NC1CCCC1)c1ccccc1Br,-1.8,.,.,1.27,i,.
O=C(c1cccc(Br)c1)c1cn(-c2ccccc2)nc1C(=O)c1ccccc1,-2.2,2.1,87.7*,0.214,.,6.6
Cc1cccc(NCCC(=O)c2ccc(Br)cc2)c1,-0.4,2.0,53.8*,0.46,i,-11.1
Cc1cc(C)c(C(=O)COC(=O)c2ccc([N+](=O)[O-])o2)cc1C,-1.0,1.6,-2.0,-1.27,i,.
c1cncc(C2Nc3ccccc3-c3nc4ccccc4n32)c1 (stereo unspecified),-3.2,1.4,85.8*,0.595,i,?
OC(CC1CC12c1ccccc1-c1ncccc12)(c1ccccc1)c1ccccc1 (stereo unspecified),-12.8,2.1,69.3*,0.181,i,9.2
Cc1ccc(NC(=O)CCC(=O)N/N=C/c2cc([N+](=O)[O-])ccc2O)cc1,-0.1,3.5,35.8,-0.612,i,.
CCOC(=O)C1C(C(=O)OCC)C1(c1ccccc1)c1ccccc1 (stereo unspecified),.,2.9,89.1*,0.341,i,-2.1
Cc1ccc(C2CC(=O)N3CN(Cc4ccco4)CSC3=C2C#N)cc1 (stereo unspecified),-7.8,4.0,4.8,0.67,i,.
CCC(C)NC(=O)c1ccccc1NC(=O)CN(c1cc(C)ccc1OC)S(C)(=O)=O (stereo unspecified),-3.2,2.5,2.5,0.0143,i,.
SMILES,bCat nuc transl,MT stabilize HCS,Lmaj promast,Dynein cargo inh,HSV augment,L major 1uM
COc1ccc(CNC(=O)C2CC(c3cccc(OC)c3)=NO2)cc1 (stereo unspecified),3.6,5.8,-1.1,1.79,i,.
CN1c2ccccc2N(C)C1(C)c1ccccc1,0.4,4.7,27.6,-0.598,i,.
CC1(C)Cc2ccccc2-c2nnc(-c3ccc4ccccc4n3)n21,-1.3,3.8,62.4*,0.266,i,56.6*
COc1ccc2nc(SCC(=O)Nc3ccc4c(c3)OCCO4)[nH]c2c1,1.4,1.6,-0.7,-0.227,.,.
Cn1c(=O)c2c(SCC(=O)Nc3ccc4c(c3)OCCO4)nc(CC(C)(C)C)nc2n(C)c1=O,-2.0,4.2,42.7,1.01,i,.
COc1ccc2cc(Br)ccc2c1CC(=O)NC1CC(C)(C)NC(C)(C)C1,.,2.0,99.9*,0.114,i,-9.5
COC(=O)c1c(-c2ccc(C)cc2)csc1NC(=O)c1c(-c2ccccc2)noc1C,6.5,2.8,4.6,-0.5,i,.
CC(=O)N/C(=C\c1ccc(F)cc1)C(=O)NC(Cc1c[nH]c2ccccc12)C(=O)O (stereo unspecified),-1.2,2.3,-10.2,0.0155,.,.
COc1ccc(S(=O)(=O)N(C)CC(=O)N2CCOCC2)cc1,1.0,2.7,-8.8,-0.23,i,.
O=C(Nc1ccc(Cc2ccncc2)cc1)c1ccc(Br)o1,1.8,2.9,-0.1,0.029,i,.
O=C(/C=C/c1cccs1)Nc1nncs1,1.3,.,.,2.37,i,.
O=C(NO)C1CC2C=CC1C2 (stereo unspecified),0.3,3.6,-0.7,-0.377,i,.
CC(=O)c1c(C)nc2cc(Cl)ccc2c1N,-1.2,4.0,50.3*,-0.273,.,19.9
Nc1ccc(Oc2ccc([N+](=O)[O-])cc2[N+](=O)[O-])cc1,.,0.7,55.8*,-0.438,i,7.0
Cn1nc(C(=O)OCc2ccccc2F)c2ccccc2c1=O,0.2,2.8,6.2,-0.0571,i,.
CSc1nnc(-c2cc(-c3ccc(C)cc3)nc3ccccc23)o1,.,1.3,63.6*,-0.761,i,-8.6
CCCCNCCCOc1cccc(Cl)c1,-0.3,5.1,93.7*,0.26,i,6.2
CN1CCN(/N=C/c2ccc(-c3ccccc3)cc2)CC1,-0.9,2.1,97.8*,0.811,i,-22.6
COc1ccc(CSC2=NCCN2)cc1Cl,.,1.1,99.4*,0.199,i,-10.5
CNC(=O)/C=C1\NC(C)(C)Cc2c1ccc1ccccc21,-0.3,3.7,54.3*,-2.11,i,5.2
C1CCC(C(CC2CCCCN2)C2CCCCC2)CC1 (stereo unspecified),6.7,34.8*,100.5*,-2.5,i,1.5
CCOC(=O)c1cnc2ccc(C)cc2c1Sc1ccc(F)cc1,-0.8,4.4,69.8*,-2.9,.,-17.1
COCCCNC(=O)CCC(=O)NNc1nc2ccccc2c2nc(-c3ccccc3)nn12,-2.9,7.0,-0.9,0.074,i,.
CC(=O)Nc1ccc(NC(=O)CSc2ccc(-c3ccco3)nn2)cc1,-3.6,1.3,-2.9,-0.405,i,.
CCOC(=O)C1=C(C)NC(=O)C(C#N)C1c1ccncc1 (stereo unspecified),.,1.0,-1.8,-0.189,i,.
CCn1c(C)c(P(c2ccccc2)c2ccccc2)[n+]2ccccc12,1.3,2.6,94.5*,0.344,i,-10.9
